SMILES strings stand for the structures. Active and inactive are the calls of the source. The calls are words filed in the database; no cut-off is given here.

Our source for the Kd, IC50 and Activity values is ChEMBL document CHEMBL3352086, “Structure-based design and development of functionalized Mercaptoguanine derivatives as inhibitors of the folate biosynthesis pathway enzyme 6-hydroxymethyl-7,8-dihydropterin pyrophosphokinase from Staphylococcus aureus” (J Med Chem, 2014).

For assay [1], the target named is T1, 2-amino-4-hydroxy-6-hydroxymethyldihydropteridin e pyrophosphokinase (Staphylococcus aureus, UniProt X5EH84).
T1 sequence (X5EH84 whole entry): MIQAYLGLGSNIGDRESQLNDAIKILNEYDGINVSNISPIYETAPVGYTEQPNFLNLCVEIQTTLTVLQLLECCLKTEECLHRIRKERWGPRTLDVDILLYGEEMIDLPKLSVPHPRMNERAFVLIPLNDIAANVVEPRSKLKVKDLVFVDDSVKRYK
Briefly: Binding affinity to Staphylococcus aureus recombinant HPPK by surface plasmon resonance analysis in presence of ATP. The method in brief:
(§1)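 Ni/NHS-EDC capture-coupled on an NTA chip (SaHPPK loaded at 225 μg mL⁻¹, ~5400 RU; EcDHPS at 80 μg mL⁻¹, ~7200 RU), with a USP7 control surface. Analytes were 3-fold serially diluted, with 30 s contact at 60 μL min⁻¹ and 60 s dissociation, in duplicate or more. Responses were double-referenced and equilibrium responses fit to a 1:1 steady-state model.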
On the technique in general: Surface plasmon resonance follows binding to a sensor surface in real time, without labels.

The target of assay [2] is T1, 2-amino-4-hydroxy-6-hydroxymethyldihydropteridin e pyrophosphokinase. The assay is described as follows: Binding affinity to Staphylococcus aureus recombinant HPPK by surface plasmon resonance analysis. The method in brief: as §1
A further assay concerns the target T2, Dihydropteroate synthase (Bacteria, UniProt P0AC13).
T2 sequence (P0AC13 whole entry): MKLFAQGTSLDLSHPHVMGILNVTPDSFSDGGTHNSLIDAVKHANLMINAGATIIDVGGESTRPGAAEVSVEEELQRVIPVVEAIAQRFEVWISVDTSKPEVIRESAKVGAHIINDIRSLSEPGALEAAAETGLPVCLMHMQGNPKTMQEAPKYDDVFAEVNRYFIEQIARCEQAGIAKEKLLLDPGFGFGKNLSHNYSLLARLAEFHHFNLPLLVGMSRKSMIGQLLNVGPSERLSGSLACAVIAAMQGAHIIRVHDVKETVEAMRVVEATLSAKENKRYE
The assay is described as follows: Binding affinity to Escherichia coli DHPS by surface plasmon resonance analysis. In a few lines: as §1

In assay [3] the target is T1, 2-amino-4-hydroxy-6-hydroxymethyldihydropteridin e pyrophosphokinase. Briefly: Inhibition of Staphylococcus aureus HPPK after 20 mins by luciferase reporter gene assay. The method in brief: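 Kinase-Glo ATP-depletion assay: HPPK 0.4 ng μL⁻¹ with 0.3 μM pterin and 0.2 μM ATP in 100 mM Tris-HCl pH 8.5, 10 mM MgCl₂, 0.01% BSA, 0.01% Tween 20, 10 mM β-mercaptoethanol. Compound added from 50% DMSO solution; 20 min at room temperature, then stopped with Kinase-Glo reagent and luminescence read 10 min later. Triplicates; IC50 from sigmoidal dose–response fit.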
Background: In a reporter assay the amount or activity of a reporter protein is the signal.

The target is the same in assay [4]. The assay is described as follows: Binding affinity to Staphylococcus aureus HPPK by isothermal calorimetry. For orientation: Isothermal titration calorimetry measures the heat released or taken up as one component is titrated into another.
Assay [5] has as its target T3, 2-amino-4-hydroxy-6-hydroxymethyldihydropteridin e pyrophosphokinase (Staphylococcus aureus) (UniProt X5EH84).
T3 sequence (whole entry): T1 sequence (X5EH84 whole entry)
Briefly: Binding affinity to Staphylococcus aureus HPPK in presence of AMPCPP by 2D 15N HSQC NMR spectroscopy. The method in brief: (§2)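 ¹⁵N-labelled SaHPPK was expressed in E. coli BL21(DE3) in minimal medium with ¹⁵N ammonium chloride. 2D ¹⁵N HSQC spectra used ~120 μM SaHPPK in 50 mM HEPES pH 8 with 10 mM Mg²⁺ and saturating AMPCPP. Ligand was titrated to saturation from a 50 mM DMSO-d₆ stock, and binding was tracked by backbone amide chemical shift perturbations.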

In assay [6] the target is T3, 2-amino-4-hydroxy-6-hydroxymethyldihydropteridin e pyrophosphokinase (Staphylococcus aureus). Briefly: Binding affinity to Staphylococcus aureus HPPK in absence of ATP by NMR spectroscopy.
Assay [7] shares this target. Briefly: Binding affinity to Staphylococcus aureus HPPK in presence of ATP by NMR spectroscopy.
The target is the same in assay [8]. The assay is described as follows: Binding affinity to Staphylococcus aureus HPPK in presence of AMPCPP by NMR spectroscopy. The method in brief: as §2

In general, Kd refers to the concentration at which binding is half-saturated. As for `Nc1nc2[nH]c(SCC(=O)c3ccc(-c4ccccc4)cc3)nc2c(=O)[nH]1`, the dissociation constant Kd was determined as 0.81 µM in assay [1], 21.5 µM in assay [2] and 8.4 µM at Dihydropteroate synthase.

Take `N#Cc1ccc(CSc2nc3nc(N)[nH]c(=O)c3[nH]2)cc1`: the Kd in assay [1] was found to be 0.66 µM; in assay [2] it was 11.1 µM; at Dihydropteroate synthase it was 12.3 µM.

Usually IC50 stands for the concentration that gives 50% inhibition. A lower IC50 goes with inhibition by little substance. For `Nc1nc2[nH]c(SCc3ccccc3F)nc2c(=O)[nH]1`, in assay [3], inhibition was half-maximal at 24.9 µM (IC50). Besides, the results for the Kd (in [1]; in assay [2]; on Dihydropteroate synthase) were 0.45 µM, 4.3 µM and 8.5 µM, respectively.

Take `COc1ccccc1C(=O)CSc1nc2nc(N)[nH]c(=O)c2[nH]1`: the values for the Kd (in assay [1]; in [2]; at Dihydropteroate synthase) were 2.8 µM, 21.7 µM and 1.6 µM, respectively.

On to `Nc1nc2nc(SCC(=O)c3ccccc3)[nH]c2c(=O)[nH]1`, for which the Kd in assay [1] was 1.4 µM; in [2] it was 10.3 µM; on Dihydropteroate synthase, 3.9 µM.

`Nc1nc2[nH]c(S)nc2c(=O)[nH]1` displayed a concentration for half-maximal inhibition (IC50) in [3] of 41 µM. Also, the Kd was 12.6 µM in [1], 11 µM in [4], 10.8 µM in assay [2] and 76.2 µM on Dihydropteroate synthase.

With `CC(Sc1nc2nc(N)[nH]c(=O)c2[nH]1)C(=O)c1ccccc1` (stereo not drawn), the Kd in assay [1] was 1.8 µM; in [2], 7.5 µM; at Dihydropteroate synthase, 8.2 µM.

As for `CC(=O)CSc1nc2c(=O)[nH]c(N)nc2[nH]1`, the Kd in [1] worked out at 1.85 µM; in assay [2], 42.7 µM; at Dihydropteroate synthase, 7.8 µM.

In the case of `Nc1nc2[nH]c(SCc3ccccc3)nc2c(=O)[nH]1`, the Kd in assay [1] turned out to be 1.79 µM; in assay [2], 13.5 µM; at Dihydropteroate synthase, 43.9 µM.

Turning to `COc1ccc(CCSc2nc3c(=O)[nH]c(N)nc3[nH]2)cc1`, the equilibrium dissociation constant (Kd) in [1] amounted to 7.8 µM; in [2], 73.5 µM; on Dihydropteroate synthase it was 14.2 µM.

As for `Nc1nc2[nH]c(SCc3ccccc3C(F)(F)F)nc2c(=O)[nH]1`, the values for the Kd (in [1]; in assay [2]; on Dihydropteroate synthase) were 2.81 µM, 7.26 µM and 9.74 µM, respectively.

For `COc1ccc(C(=O)CSc2nc3nc(N)[nH]c(=O)c3[nH]2)cc1`, the Kd was 1.09 µM in assay [1], 76.6 µM in [2] and 3.9 µM on Dihydropteroate synthase. For the same molecule, the result in [5], in assay [7] and in [8] was Active. In addition, the result in assay [6] was inactive.
